From PubChem
PRMT1 FP inh – PRMT1 (human) inhibition, primary screen; Q99873; recombinant PRMT1, activity-based probe fluorescence polarization; inhibition, % at 2.79 µM; 370,000 tested, 1.3% active;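 active = inhibition above about 21% made by adding two undisclosed values, limit read from the data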
TCR-CD3 inh – inhibitors of human TCR-CD3 interaction; TAMRA-labeled TCR probe fluorescence, biochemical; inhibition, % at 9.4 µM; 360,000 tested, 0.37% active; in the data active = inhibition above about 19%;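 also: recombinant mutant TCR 2C K166C tagged with TAMRA read by polarization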
ABHD4 inh – inhibits mouse alpha/beta hydrolase domain 4; Q8VD66; 370,000 tested, 0.54% active; purified mABHD4, FP-Rh probe fluorescence polarization; inhibition, % at 8.92 µM;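 active = inhibition exceeding the mean over every tested compound plus 3 SD, cut at about 30% in these data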
Target sequence (Q8VD66 whole entry, looked up, the tested form may be a part): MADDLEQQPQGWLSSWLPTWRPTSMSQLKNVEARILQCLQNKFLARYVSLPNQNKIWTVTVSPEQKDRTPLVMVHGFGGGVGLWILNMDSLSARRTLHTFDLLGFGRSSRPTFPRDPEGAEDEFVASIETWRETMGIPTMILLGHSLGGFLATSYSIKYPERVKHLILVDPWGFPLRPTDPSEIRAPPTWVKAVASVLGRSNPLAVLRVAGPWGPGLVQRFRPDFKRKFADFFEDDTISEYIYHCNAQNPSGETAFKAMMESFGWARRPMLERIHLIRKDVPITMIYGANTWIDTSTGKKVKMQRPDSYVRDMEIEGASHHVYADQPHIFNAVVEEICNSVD
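assay system = mABHD4 protein | compound dosing = single nominal dose of 8.92 µM, 0.89% DMSO final | read-out basis = percent inhibition of probe binding, normalized to plate controls | schedule = Enzyme–compound pre-incubation 45 min, then probe 60 min, both 25 °C | detection = fluorescence polarization, excitation 525 nm, emission 598 nm, BODIPY TMR filters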
HTRA1 inh – HTRA1 (human) protease inhibition | Q92743 | recombinant HTRA1, FP-rhodamine activity-based probe, fluorescence polarization | inhibition, % at 5.96 µM | 340,000 tested, 0.5% active | AID 504803; in the data active = inhibition above about 36%
SIAE inh – blocks human sialic acid acetylesterase; 370,000 tested, 0.69% active; SIAE FP-Rh probe binding, fluorescence polarization; Q9HAT2; inhibition, % at 9.66 µM; AID 1053197;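 active = inhibition above a cutoff: mean of compounds within the control limits plus 3 SD of those, cut at about 17% in these data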
Hits are given with their value; – = inactive; · = not tested or not shown. A selection: hits, their analogues and other compounds. The true share with any hit is near 2.6%.

SMILES	PRMT1 FP inh	TCR-CD3 inh	ABHD4 inh	HTRA1 inh	SIAE inh
C#CCN(C[C@H]1[C@H](OC(=O)Nc2c(C)noc2C)[C@H](OC(=O)Nc2c(C)noc2C)CN(C(=O)OC(C)C)N1C(=O)OC(C)C)S(=O)(=O)c1ccc(C)cc1	–	–	–	·	–
O=C1C(Cl)=C(NS(=O)(=O)c2ccc([N+](=O)[O-])cc2)C(=O)c2ccccc21	–	–	30	–	–
COC(=O)[C@]12C[C@H](CC(=O)NCc3cccs3)C(=O)N(CCc3ccc(OC)c(OC)c3)C1=C[C@H](C(C)(C)C)O[C@@H]2C	–	–	–	·	–
CCNc1ccc(Br)cc(C(=O)/C=C/c2c(Cl)cccc2Cl)c1=O	·	·	·	57.7	·
O=C(c1ccc2c(=O)n3c(nc2c1)CCC3)N1CCCSC1=Nc1ccccc1	–	–	–	–	–
O=c1oc2ccc(Cl)cc2nc1/C=C(\O)c1cccs1	–	–	32	–	–
[O-][N+](=Cc1ccccc1)CC1(O)CCCCC1	–	–	–	–	–
Cc1cccc(NC(=S)NNC(=O)c2cccc([N+](=O)[O-])c2)c1	–	–	–	–	–
COc1cccc(C(=O)N(Cc2ccco2)c2c(N)n(Cc3ccccc3)c(=O)[nH]c2=O)c1	–	–	–	–	–
CCCCc1c(O)nc(SCCN(C)C)n(-c2ccccc2)c1=O	24	–	–	–	–
NC(=O)Cn1c(=O)n(Cc2ccco2)c(=O)c2c3c(sc21)CCCCC3	21	–	–	–	–
O=c1[nH]c(=O)c2[nH]c(=S)[nH]c2[nH]1	80	–	–	–	–
COc1ccc(C)cc1-n1nnnc1SCC(=O)NC1CC1	–	–	–	–	–
Cc1ccc(O)c(NC(=O)c2ccc3c(c2)C(=O)N(Cc2cccnc2)C3=O)c1	–	–	–	–	–
COc1cc(CNn2c(C)n[nH]c2=S)cc(Cl)c1OCc1ccc(F)cc1	–	–	–	–	–
COC(=O)C1=CN(c2cccc(C)c2)C=C(C(=O)OC)C1c1cc(OC)c(O)c([N+](=O)[O-])c1	–	–	–	52.4	–
C/C(=C(/CCO)SSCC1CCCO1)N(C=O)Cc1cnc(C)nc1N (stereo unspecified)	23.6	–	–	–	–
CC(=O)C1=C(C)NC(SCC(=O)c2ccc(F)cc2)=C(C#N)C1CC(C)C (stereo unspecified)	28	–	–	–	–
O=Cc1ccc(Cl)c(Cl)c1	–	–	–	–	–
O=C(COC(=O)c1ccccc1C(=O)N1CCN(c2ccccc2)CC1)Nc1ccccc1	22.4	–	–	–	–
O=C(Nc1cccc(F)c1)/C(=C\c1ccco1)NC(=O)c1cccs1	23.3	–	–	–	–
NS(=O)(=O)c1ccc(NC(=S)NC(=O)C2CCCCC2)cc1	–	–	–	–	–
CCOC(=O)N1C(=O)NC(=O)C1c1ccc(Cl)cc1 (stereo unspecified)	–	–	–	–	–
CC(=O)N(c1ccc2oc(=O)sc2c1)S(=O)(=O)c1cccc2cccnc12	91.0	–	–	–	–
C/C(=N\Nc1nc2ccccc2c(=O)n1O)c1ccco1	36.1	20.1	–	–	–
SMILES	PRMT1 FP inh	TCR-CD3 inh	ABHD4 inh	HTRA1 inh	SIAE inh
CCCc1c(C(=O)N/N=C(\C)c2ccccc2O)nnn1-c1nonc1N	–	–	–	–	–
O=C(O)C1(Nc2ccc([N+](=O)[O-])cc2[N+](=O)[O-])CCCC1	23	–	–	–	–
CCN1/C(=C/c2ccc3ccccc3[n+]2CCCS(=O)(=O)[O-])C=Cc2cc(C)ccc21	–	–	–	–	–
COC(=O)C1=C(C)N(C)C(=NCc2cccc(C(F)(F)F)c2)NC1c1ccc(Cl)cc1 (stereo unspecified)	–	–	–	·	–
Cc1ccc(C)c(SCC(=O)Nc2oc(C)c3c(C)n[nH]c(=O)c23)c1	22.0	–	–	–	–
COc1ccc(C(=O)CCN2CCc3cc(OC)c(OC)cc3C2)cc1	21.8	–	–	–	–
COc1ccc(CC(=O)NCC2CCN(C(=O)C(=O)c3cc4ccccc4o3)CC2)cc1	–	–	–	·	–
Fc1cccc(CSc2ccc(-c3ccco3)nn2)c1	23.9	–	–	–	–
CC1(C)c2ssc(=S)c2-c2ccccc2N1C(=O)c1ccco1	–	–	–	–	22
CCOc1ccccc1-c1c2cc(O)c(=O)cc-2oc2cc(O)c(O)cc12	·	·	·	85.1	·
Cc1cccc(C)c1NC(=O)c1ccc(-c2cc(F)ccc2F)o1	–	–	–	·	–
COc1ccc(C=C2SC(=S)N(CCCN3CCOCC3)C2=O)c(OC)c1	–	–	–	–	–
Oc1cc(-n2cccn2)c(O)cc1-n1cccn1	57.2	–	–	–	–
COC(=O)C1=CN(c2ccc(OC)cc2)C=C(C(=O)OC)C1c1ccc(C)c([N+](=O)[O-])c1	–	–	–	–	–
O=C(Nc1cccnc1)c1ccc(CSc2ccc(Cl)cc2)o1	–	–	–	·	–
CC1(C)CC(=O)C=C(c2ccccc2-c2cccc(C(N)=O)c2)C1=O	–	–	–	·	–
CCCNc1cc(=S)nc(N)[nH]1	21.9	–	–	–	–
CCCNC(=O)NS(=O)(=O)c1ccc(Cl)cc1	–	–	–	–	–
CCCNC(=O)c1cc(C2CCCN(C(=O)c3ccc4ccccc4c3)C2)on1 (stereo unspecified)	–	–	–	·	–
COc1ccc(C(CC(=O)Nc2cc(C)ccn2)N2Cc3ccccc3C2=O)cc1 (stereo unspecified)	–	–	–	–	–
C/C(=N\OCc1nc2ccccc2c(=O)n1/N=C/c1cc([N+](=O)[O-])ccc1O)c1ccccc1	–	23.1	–	–	–
O=C(CSc1ccc2c(c1)OCCO2)Nc1ncccc1O	24	–	–	–	–
CCOC(=O)C1CCN(C(=O)Nc2ccc3nccnc3c2)CC1	–	–	–	–	–
O=C(NNC(=O)c1cccc2ccccc12)c1ccc(Cl)cc1Cl	–	–	–	–	–
COc1ccc(Nc2sc(C(=O)c3ccc(Cl)cc3)c(N)c2C(=O)Nc2ccccc2OC)cc1	–	–	–	–	–
SMILES	PRMT1 FP inh	TCR-CD3 inh	ABHD4 inh	HTRA1 inh	SIAE inh
CS(=O)(=O)Nc1ccc(C(=O)NCCc2ccccc2)cc1	–	–	–	–	19
CCCS(=O)(=O)c1c(S(=O)(=O)CCC)c2c(N)cccn2c1C(=O)c1ccc(Br)cc1	–	–	–	–	–
Cc1ccccc1OCC(=O)NCC(=O)OCC(=O)c1ccc([N+](=O)[O-])cc1	24	–	–	–	–
COc1ccc(/C=N/n2c(COc3ccccc3)n[nH]c2=S)cc1OC	–	–	–	–	–
Cc1ccc2occ(/C=N/O)c(=O)c2c1	–	–	–	–	–
Cc1ccc(-c2nc3ccccc3nc2NN)cc1	22.4	–	–	–	–
